Laboratory results reported in ChEMBL document CHEMBL2311408, “Inhibition of norovirus 3CL protease by bisulfite adducts of transition state inhibitors” (Bioorg Med Chem Lett, 2013).

Assays:
[1] = tested on: Norovirus; assay: Antiviral activity against Norovirus infected in human HG23 cells; type: functional; details: read-out: ED50 (the source's name)
Method in brief: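 Norovirus replicon-bearing cells, with inhibition of viral replication reported as ED50 in μM.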

[2] = Aqueous stability of the compound assessed as compound hydration in DMSO/water after 5 mins by Mass spectrometry; type: physicochemical
Method in brief: (§1)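 The bisulfite adduct was placed in water. The species present (intact bisulfite adduct or hydrated aldehyde) were examined after 5 min of exposure and again after 24 h.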

[3] = Cytotoxicity against human HG23 cells up to 320 uM; type: cell-based
[4] = Inhibition of Norovirus recombinant 3CL protease using Edans-EPDFHLQGPEDLAK-Dabcyl as substrate for 30 mins by fluorometry
[5] = Stability of the compound in buffer solution at pH 7.4 assessed as formation of aldehyde form of compound within 1 hr; type: physicochemical; details: pH 7.4, 1 h
Method in brief: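 The bisulfite adduct was placed in buffer solution at pH 7.4. Over about one hour, it was followed for dissociation to the free aldehyde and for hydration of that aldehyde.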

[6] = Aqueous stability of the compound in DMSO/water after 24 hrs by Mass spectrometry; type: physicochemical; method in brief: as §1

## CC(C)C[C@H](NC(=O)OCc1ccccc1)C(=O)N[C@H](C=O)CC1CCNC1=O (stereo partly specified)
[1]
  EC50: 200 nM
[2]
  Stability: Unstable
[3]
  Activity: Non-toxic
[4]
  IC50: 600 nM

## CC(C)C[C@H](NC(=O)OCc1ccc(F)cc1)C(=O)N[C@@H](CC1CCNC1=O)C(O)S(=O)(=O)[O-].[Na+] (stereo partly specified)
[1]
  EC50: 400 nM
[3]
  Activity: Non-toxic

## CC(C)C[C@H](NC(=O)OCc1cccc(F)c1)C(=O)N[C@H](C=O)CC1CCNC1=O (stereo partly specified)
[1]
  EC50: 300 nM
[3]
  Activity: Non-toxic
[4]
  IC50: 700 nM

## CC(C)C[C@H](NC(=O)OCc1cccc(F)c1)C(=O)N[C@@H](CC1CCNC1=O)C(O)S(=O)(=O)[O-].[Na+] (stereo partly specified)
[1]
  EC50: 200 nM
[3]
  Activity: Non-toxic

## CC(C)C[C@H](NC(=O)OCCc1ccccc1)C(=O)N[C@H](C=O)CC1CCNC1=O (stereo partly specified)
[1]
  EC50: 1100 nM
[3]
  Activity: Non-toxic
[4]
  IC50: 1900 nM

## CC(C)C[C@H](NC(=O)OCCc1ccccc1)C(=O)N[C@@H](CC1CCNC1=O)C(O)S(=O)(=O)[O-].[Na+] (stereo partly specified)
[1]
  EC50: 1000 nM
[3]
  Activity: Non-toxic

## CC(C)C[C@H](NC(=O)OCCC1CCCCC1)C(=O)N[C@H](C=O)CC1CCNC1=O (stereo partly specified)
[1]
  EC50: 300 nM
[3]
  Activity: Toxic
[4]
  IC50: 600 nM

## CC(C)C[C@H](NC(=O)OCCC1CCCCC1)C(=O)N[C@@H](CC1CCNC1=O)C(O)S(=O)(=O)[O-].[Na+] (stereo partly specified)
[1]
  EC50: 300 nM
[3]
  Activity: Toxic

## CCOC(=O)N[C@@H](C)C(=O)N[C@@H](CC1CCNC1=O)C(O)(C(=O)NC1CC1)S(=O)(=O)[O-].[Na+] (stereo partly specified)
[1]
  EC50: 800 nM
[3]
  Activity: Non-toxic
[4]
  IC50: 5300 nM

## CC(C)C[C@H](NC(=O)OCc1ccccc1)C(=O)N[C@@H](CC1CCNC1=O)C(O)S(=O)(=O)[O-].[Na+] (stereo partly specified)
[1]
  EC50: 300 nM
[5]
  Stability: Stable
[6]
  Stability: Stable
[3]
  Activity: Non-toxic

## CCC[C@H](NC(=O)OCc1ccccc1)C(=O)N[C@H](C=O)CC1CCNC1=O (stereo partly specified)
[1]
  EC50: 2300 nM
[3]
  Activity: Non-toxic
[4]
  IC50: 6100 nM

## CCC[C@H](NC(=O)OCc1ccccc1)C(=O)N[C@@H](CC1CCNC1=O)C(O)S(=O)(=O)[O-].[Na+] (stereo partly specified)
[1]
  EC50: 1500 nM
[3]
  Activity: Non-toxic

## CCCC[C@H](NC(=O)OCc1ccccc1)C(=O)N[C@H](C=O)CC1CCNC1=O (stereo partly specified)
[1]
  EC50: 1200 nM
[3]
  Activity: Non-toxic
[4]
  IC50: 4500 nM

## CCCC[C@H](NC(=O)OCc1ccccc1)C(=O)N[C@@H](CC1CCNC1=O)C(O)S(=O)(=O)[O-].[Na+] (stereo partly specified)
[1]
  EC50: 1300 nM
[3]
  Activity: Non-toxic

## O=C[C@H](CC1CCNC1=O)NC(=O)[C@H](CC1CCCCC1)NC(=O)OCc1ccccc1 (stereo partly specified)
[1]
  EC50: 50 nM
[3]
  Activity: Non-toxic
[4]
  IC50: 500 nM

## O=C(N[C@@H](CC1CCCCC1)C(=O)N[C@@H](CC1CCNC1=O)C(O)S(=O)(=O)[O-])OCc1ccccc1.[Na+] (stereo partly specified)
[1]
  EC50: 60 nM
[3]
  Activity: Non-toxic

## O=C[C@H](CC1CCNC1=O)NC(=O)[C@H](Cc1ccccc1)NC(=O)OCc1ccccc1 (stereo partly specified)
[1]
  EC50: 1800 nM
[3]
  Activity: Non-toxic
[4]
  IC50: 5100 nM

## O=C(N[C@@H](Cc1ccccc1)C(=O)N[C@@H](CC1CCNC1=O)C(O)S(=O)(=O)[O-])OCc1ccccc1.[Na+] (stereo partly specified)
[1]
  EC50: 1100 nM
[3]
  Activity: Non-toxic

## CC(C)C[C@H](NC(=O)OCc1ccc(F)cc1)C(=O)N[C@H](C=O)CC1CCNC1=O (stereo partly specified)
[1]
  EC50: 500 nM
[3]
  Activity: Non-toxic
[4]
  IC50: 1800 nM
